Tests used:
[1] = Plasma concentration in human with uncomplicated malaria at 31 mg/kg, perorally at day 28; assay type: ADME, organism-based; design: dose 31 mg/kg, route oral; settings: po
In short: (§1)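 Plasma piperaquine concentrations were simulated from the final NONMEM population model (500 simulations at each sampling time up to day 63). This followed oral dihydroartemisinin-piperaquine at a 55 mg/kg piperaquine phosphate total, given once daily at 0, 24 and 48 h or as four doses at 0, 8, 24 and 48 h.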

[2] = AUC (0 to 60 days) in human adult with uncomplicated malaria at 31 mg/kg, perorally; assay type: ADME, organism-based; design: time < 1440 hr, dose 31 mg/kg, route oral; settings: plasma, po
In short: (§2)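 Oral dihydroartemisinin-piperaquine, supervised, with no food restriction, in patients aged 3–55 y. The total dose of 55 mg/kg piperaquine phosphate was given as four doses (0, 8, 24, 48 h) or three doses (0, 24, 48 h). Sparse plasma sampling ran to day 63, measured by SPE-LC-UV (LLOQ 5 or 2.5 ng/ml). AUCs came from individual NONMEM two-compartment estimates. Children were ≤12 y and <30 kg.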

[3] = AUC (3 to 20 days) in human adult with uncomplicated malaria at 31 mg/kg, perorally; assay type: ADME, organism-based; design: dose 31 mg/kg, route oral; settings: plasma, po; in short: as §2
[4] = Apparent steady-state volume of distribution with respect to bioavailability in healthy human at 4.2 mg/kg, po after 42 days; assay type: ADME, organism-based; settings: in vivo, read-out: Vss/F
[5] = Terminal half-life in healthy human at 4.2 mg/kg, po after 42 days; assay type: ADME, organism-based; design: dose 4.2 mg/kg, route oral; settings: in vivo
[6] = Apparent oral clearance in high-fat fed healthy human at 4.2 mg/kg, po after 42 days; assay type: ADME, organism-based; design: dose 4.2 mg/kg, route oral; settings: in vivo
[7] = Terminal half-life in human with uncomplicated malaria at 31 mg/kg, perorally after 63 days; assay type: ADME, organism-based; design: dose 31 mg/kg, route oral; settings: in vivo, po
In short: (§3)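 Population PK in 98 uncomplicated falciparum patients given dihydroartemisinin-piperaquine orally (55 mg/kg piperaquine phosphate total, 3- or 4-dose regimen). Patients gave a pretreatment sample, 2–4 early-window samples and one sample on days 7–63. Plasma piperaquine was measured by SPE-LC-UV. Log concentrations were fitted by NONMEM (FO/FOCE) to a two-compartment first-order absorption model with regimen as covariate.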

[8] = AUC (3 to 20 days) in uncomplicated malaria patient at 31 mg/kg, perorally once daily for 3 days; assay type: ADME, organism-based; design: dose 31 mg/kg, route oral; settings: human, plasma, po; in short: as §2
[9] = Apparent oral clearance in human with uncomplicated malaria at 35 mg/kg, perorally after 35 days; assay type: ADME, organism-based; design: dose 35 mg/kg, route oral; settings: in vivo
[10] = AUC (0 to 63 days) in uncomplicated malaria patient at 31 mg/kg, perorally four-dose treatment regimen; assay type: ADME, organism-based; design: time < 1512 hr, dose 31 mg/kg, route oral; settings: human, plasma, po; in short: as §2
[11] = Terminal half-life in high-fat fed healthy human at 4.2 mg/kg, po after 42 days; assay type: ADME, organism-based; design: dose 4.2 mg/kg, route oral; settings: in vivo
[12] = Apparent volume of distribution with respect to bioavailability in human with uncomplicated malaria at 31 mg/kg, perorally; assay type: ADME, organism-based; settings: in vivo, po, read-out: Vc/F; in short: as §3
[13] = Terminal half-life in human with uncomplicated malaria at 31 mg/kg, perorally; assay type: ADME, organism-based; design: dose 31 mg/kg, route oral; settings: in vivo, po; in short: as §3
[14] = Terminal elimination half-life in human with uncomplicated malaria at 31 mg/kg, perorally; settings: in vivo, po
[15] = AUC (0 to 63 days) in human with uncomplicated malaria at 31 mg/kg, perorally once daily for 3 days; assay type: ADME, organism-based; design: time < 1512 hr, dose 31 mg/kg, route oral; settings: plasma, po; in short: as §2
[16] = Terminal half-life in human with uncomplicated malaria at 32 mg/kg, perorally after 35 days; assay type: ADME, organism-based; design: dose 32 mg/kg, route oral; settings: in vivo, po
[17] = Apparent oral clearance in healthy human at 4.2 mg/kg, po after 42 days; assay type: ADME, organism-based; design: dose 4.2 mg/kg, route oral; settings: in vivo
[18] = AUC (3 to 20 days) in children with uncomplicated malaria at 31 mg/kg, perorally; assay type: ADME, organism-based; design: dose 31 mg/kg, route oral; settings: human, plasma, po; in short: as §2
[19] = system: Homo sapiens; assay: Apparent peripheral volume of distribution with respect to bioavailability in human with uncomplicated malaria at 31 mg/kg, perorally; assay type: ADME, organism-based; settings: in vivo, po; in short: as §3
[20] = Apparent oral clearance in human with uncomplicated malaria at 32 mg/kg, perorally after 35 days; assay type: ADME, organism-based; design: dose 32 mg/kg, route oral; settings: in vivo
[21] = Terminal half-life in human with uncomplicated malaria at 35 mg/kg, perorally after 35 days; assay type: ADME, organism-based; design: dose 35 mg/kg, route oral; settings: in vivo, po
[22] = Plasma concentration in human with uncomplicated malaria at 31 mg/kg, perorally four-dose treatment regimen measured at day 20; assay type: ADME, organism-based; design: dose 31 mg/kg, route oral; settings: po, read-out: MIC; in short: as §1
[23] = system: Homo sapiens; assay: Apparent intercompartmental clearance with respect to bioavailability in human with uncomplicated malaria at 31 mg/kg, perorally; assay type: ADME, organism-based; settings: in vivo, po; in short: as §3
[24] = Apparent steady-state volume of distribution with respect to bioavailability in high-fat fed healthy human at 4.2 mg/kg, po after 42 days; assay type: ADME, organism-based; settings: in vivo, read-out: Vss/F
[25] = Plasma concentration in human with uncomplicated malaria at 31 mg/kg, perorally once daily for 3 days measured at day 20; assay type: ADME, organism-based; design: dose 31 mg/kg, route oral; settings: po, read-out: MIC; in short: as §1
[26] = AUC (0 to 60 days) in children with uncomplicated malaria at 31 mg/kg, perorally; assay type: ADME, organism-based; design: time < 1440 hr, dose 31 mg/kg, route oral; settings: human, plasma, po; in short: as §2
[27] = Apparent oral clearance in human with uncomplicated malaria at 31 mg/kg, perorally after 63 days; assay type: ADME, organism-based; design: dose 31 mg/kg, route oral; settings: in vivo; in short: as §3
[28] = Apparent steady-state volume of distribution with respect to bioavailability in human with uncomplicated malaria at 31 mg/kg, perorally after 63 days; assay type: ADME, organism-based; settings: in vivo, po, read-out: Vss/F; in short: as §3
[29] = AUC (3 to 20 days) in uncomplicated malaria patient at 31 mg/kg, perorally four-dose treatment regimen; assay type: ADME, organism-based; design: dose 31 mg/kg, route oral; settings: human, plasma, po; in short: as §2
[30] = Apparent steady-state volume of distribution with respect to bioavailability in human with uncomplicated malaria at 31 mg/kg, perorally; assay type: ADME, organism-based; settings: in vivo, po, read-out: Vss/F; in short: as §3
[31] = Terminal half-life in healthy human at 25 mg/kg, po after 29 days; assay type: ADME, organism-based; design: dose 25 mg/kg, route oral; settings: in vivo
[32] = Apparent steady-state volume of distribution with respect to bioavailability in human with uncomplicated malaria at 32 mg/kg, perorally after 35 days; assay type: ADME, organism-based; settings: in vivo, po, read-out: Vss/F
[33] = Apparent oral clearance in human with uncomplicated malaria at 31 mg/kg, perorally; assay type: ADME, organism-based; design: dose 31 mg/kg, route oral; settings: in vivo; in short: as §3
[34] = Apparent oral clearance in healthy human at 25 mg/kg, po after 29 days; assay type: ADME, organism-based; design: dose 25 mg/kg, route oral; settings: in vivo

concentration at 28 day [1]: < 10 ng/mL | AUC(0-t) at 1440 h [2]: 19400 ng·h/mL | AUC(0-t) [3]: 8650 ng·h/mL | Vd/F [4]: 716 L/kg | half-life [5]: 20 days | CL/F [6]: 10 mL/min/kg | half-life [7]: 28 days | AUC [8]: 8650 ng·h/mL | CL/F [9]: 30.8 mL/min/kg | AUC(0-t) at 1512 h [10]: 20700 ng·h/mL | half-life [11]: 21 days | Vd/F [12]: 8660 L | half-life [13]: 28 days | half-life [14]: 27.8 days | AUC at 1512 h [15]: 19400 ng·h/mL | half-life [16]: 23 days | CL/F [17]: 19 mL/min/kg | AUC(0-t) [18]: 7580 ng·h/mL | Vp/F [19]: 24000 L | CL/F [20]: 15 mL/min/kg | half-life [21]: 14 days | concentration at 20 day [22]: 13 ng/mL | CL/F [23]: 131 L/h | Vd/F [24]: 365 L/kg | concentration at 72 h [25]: 12 ng/mL | AUC(0-t) at 1440 h [26]: 25900 ng·h/mL | CL/F [27]: 23.3 mL/min/kg | Vd/F [28]: 874 L/kg | AUC(0-t) [29]: 9070 ng·h/mL | Vd/F [30]: 38100 L | half-life [31]: 12 days | Vd/F [32]: 574 L/kg | CL/F [33]: 1100 mL/min | CL/F [34]: 16.7 mL/min/kg
Compound: Clc1ccc2c(N3CCN(CCCN4CCN(c5ccnc6cc(Cl)ccc56)CC4)CC3)ccnc2c1 [PIPERAQUINE]
